Experiments:
Assay type in all cases: functional, Mus musculus
[1] = test system: Friend leukemia cell line; assay: The degree of erythroid maturation was measured by assessing the proportion of benzidine-positive friend leukemia cells at a concentration of 4 mM
How it was run: (§1)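 Friend erythroleukemia clone 745A cells seeded at 10^5 cells/mL in DMEM with 15% fetal calf serum at 37 °C, 10% CO2. Agent given at seeding, continuous exposure, twofold-graded concentrations; Me2SO positive control in each experiment. On day 6, hemoglobin-containing cells scored cytologically by staining with acid benzidine peroxide. Optimum concentration averaged from at least two experiments.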

[2] = test system: Friend leukemia cell line; assay: Percent of untreated control cell growth evaluated in friend leukemia cells on day 3 at a concentration of 4 mM; details: at 4 mM
[3] = test system: Friend leukemia cell line; assay: Cell growth of friend erythroleukemia cells measured as percentage of control on day 6 at a concentration of 4 mM; details: at 4 mM
[4] = test system: Friend leukemia cell line; assay: The degree of erythroid maturation was measured by assessing the proportion of benzidine-positive cells at a concentration of 4 mM; details: at 4 mM
[5] = test system: Friend leukemia cell line; assay: Percent of untreated control cell growth evaluated in friend leukemia cells on day 3 at a concentration of 2 mM
How it was run: (§2)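 Friend murine erythroleukemia clone 745A grown in suspension at 37 °C, 10% CO2, in DMEM with 15% fetal calf serum, streptomycin and penicillin. Agent added at seeding of exponentially growing cells (10^5 cells/mL), continuous exposure over twofold-graded concentrations. Cell numbers counted electronically on days 3 and 6, expressed relative to untreated control. At least two separate experiments.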

[6] = test system: Friend leukemia cell line; assay: The degree of erythroid maturation was measured by assessing the proportion of benzidine-positive cells at a concentration of 2 mM; how it was run: as §1
[7] = test system: Friend leukemia cell line; assay: Cell growth of friend erythroleukemia cells measured as percentage of control on day 6 at a concentration of 2 mM; how it was run: as §2
[8] = test system: Friend leukemia cell line; assay: Cell growth of friend erythroleukemia cells measured as percentage of control on day 6 at a concentration of 0.1-10 mM; how it was run: as §2
[9] = test system: Friend leukemia cell line; assay: Percent of untreated control cell growth evaluated in friend leukemia cells on day 3 at a concentration of 0.1-10 mM; how it was run: as §2
[10] = test system: Friend leukemia cell line; assay: The degree of erythroid maturation was measured by assessing the proportion of benzidine-positive friend leukemia cells at a concentration of 0.1-10 mM; how it was run: as §1
[11] = test system: Friend leukemia cell line; assay: The degree of erythroid maturation was measured by assessing the proportion of benzidine-positive friend leukemia cells at a concentration of 2 mM; how it was run: as §1
[12] = test system: Friend leukemia cell line; assay: Percent of untreated control cell growth evaluated in friend leukemia cells on day 3 at a concentration of 16 mM; how it was run: as §2
[13] = test system: Friend leukemia cell line; assay: Cell growth of friend erythroleukemia cells measured as percentage of control on day 6 at a concentration of 16 mM; how it was run: as §2
[14] = test system: Friend leukemia cell line; assay: The degree of erythroid maturation was measured by assessing the proportion of benzidine-positive friend leukemia cells at a concentration of 16 mM; how it was run: as §1
[15] = test system: Friend leukemia cell line; assay: Percent of untreated control cell growth evaluated in friend leukemia cells on day 3 at a concentration of 1 mM; how it was run: as §2
[16] = test system: Friend leukemia cell line; assay: Cell growth of friend erythroleukemia cells measured as percentage of control on day 6 at a concentration of 1 mM; how it was run: as §2
[17] = test system: Friend leukemia cell line; assay: The degree of erythroid maturation was measured by assessing the proportion of benzidine-positive friend leukemia cells at a concentration of 1 mM; how it was run: as §1
[18] = test system: Friend leukemia cell line; assay: Effect on the replication and erythroid differentiation of friend leukemia cells on day 3 at a concentration of 210 mM
[19] = test system: Friend leukemia cell line; assay: Percent of untreated control cell growth evaluated in friend leukemia cells on day 3 at a concentration of 105 mM; how it was run: as §2
[20] = test system: Friend leukemia cell line; assay: Cell growth of friend erythroleukemia cells measured as percentage of control on day 6 at a concentration of 105 mM; how it was run: as §2
[21] = test system: Friend leukemia cell line; assay: Effect on the replication and erythroid differentiation of friend leukemia cells on day 6 at a concentration of 210 mM
[22] = test system: Friend leukemia cell line; assay: The degree of erythroid maturation was measured by assessing the proportion of benzidine-positive cells at a concentration of 210 mM; how it was run: as §1

For `CCN1CCCN(CC)C1=O`, the Benzidine positive cells [1] was 70%, the Cell growth [2] was 160% and the Cell growth [3] was 127%.

In the case of `CN1CCCN(C)C1=S`, the Benzidine positive cells [4] is reported as 83%, the Cell growth [2] is reported as 75% and the Cell growth [3] is reported as 135%.

With `SC1=NCCCCN1` the Cell growth [5] was 54%, the Benzidine positive cells [6] was 42% and the Cell growth [7] was 82%.

Work on `SC1=NCCCN1` yielded a Cell growth [5] of 144%, a Benzidine positive cells [6] of 14% and a Cell growth [7] of 44%.

With `CCCCN1CCCN(CCCC)C1=O` the Cell growth [8] was less than 1%, the Cell growth [9] was less than 5% and the Benzidine positive cells [10] was less than 1%.

Work on `O=C(N1CCCCC1)N1CCCCC1` yielded a Benzidine positive cells [1] of 10%, a Cell growth [2] of 28% and a Cell growth [3] of 33%.

For `CCN1CCCCN(CC)C1=O`, the Benzidine positive cells [1] was 31%, the Cell growth [2] was 40% and the Cell growth [3] was 131%.

`CCN(CC)C(=O)N(CC)CC` showed a Cell growth [5] of 69%, a Cell growth [7] of 77% and a Benzidine positive cells [11] of 68%.

`O=C1NCCN1` showed a Benzidine positive cells [4] of 4%, a Cell growth [2] of 88% and a Cell growth [3] of 108%.

`CCN1CCN(CC)C1=O` was tested, and the Cell growth [12] was 36%, the Cell growth [13] was 140% and the Benzidine positive cells [14] was 81%.

`CCN1CCN(CC)C1=S` showed a Cell growth [5] of 60%, a Cell growth [7] of 120% and a Benzidine positive cells [11] of 84%.

`CN(C)C(=S)N(C)C` was tested, and the Cell growth [5] was 123%, the Benzidine positive cells [6] was 79% and the Cell growth [7] was 98%.

`CN1CCCN(C)C1=O` gave a Cell growth [5] of 90%, a Benzidine positive cells [6] of 92% and a Cell growth [7] of 87%.

`CN1CCCNC1=O` was tested, and the Cell growth [5] was 46%, the Benzidine positive cells [6] was 50% and the Cell growth [7] was 136%.

`CN1CCN(C)C1=O` showed a Benzidine positive cells [4] of 92%, a Cell growth [2] of 70% and a Cell growth [3] of 73%.

Work on `CCN(CC)C(=S)N(CC)CC` yielded a Cell growth [8] of less than 1%, a Cell growth [9] of less than 4% and a Benzidine positive cells [10] of less than 1%.

Compound `O=C1NCCCCN1` has a Cell growth [5] of 93%, a Benzidine positive cells [6] of 66% and a Cell growth [7] of 104%.

Compound `O=C1NCCCN1` has a Benzidine positive cells [4] of 15%, a Cell growth [2] of 124% and a Cell growth [3] of 121%.

Work on `CN1CCCCN(C)C1=O` yielded a Benzidine positive cells [1] of 92%, a Cell growth [2] of 25% and a Cell growth [3] of 61%.

Work on `CN1CCN(C)C1=S` yielded a Cell growth [5] of 102%, a Benzidine positive cells [6] of 66% and a Cell growth [7] of 95%.

Work on `CN1CCCCN(C)C1=S` yielded a Benzidine positive cells [1] of 79%, a Cell growth [2] of 64% and a Cell growth [3] of 73%.

Work on `CCN1CCCN(CC)C1=S` yielded a Cell growth [15] of 45%, a Cell growth [16] of 97% and a Benzidine positive cells [17] of 61%.

Work on `CN1CCCN=C1S` yielded a Cell growth [5] of 107%, a Benzidine positive cells [6] of 22% and a Cell growth [7] of 166%.

Work on `C[S+](C)[O-]` [DIMETHYL SULFOXIDE] yielded a Cell growth [18] of 72%, a Cell growth [19] of 70% and a Cell growth [20] of 120%. For the same compound, the Cell growth [21] was 110%, the Benzidine positive cells [4] was 75% and the Benzidine positive cells [22] was 94%.

Compound `S=C1NCCN1` [ETHYLENE THIOUREA] has a Benzidine positive cells [4] of 21%, a Cell growth [2] of 128% and a Cell growth [3] of 62%.
